PostGolgi yeast: growth inhibition of a yeast mutant, post-Golgi transport screen. inhibition, % at 10 µM. post-Golgi transport phenotypic cell assay. 98,000 tested, 0.9% active;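 note: yeast cells grown in 1536-well plates; yeast grown about 18 h at 30C before absorbance read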
Plk1 PBD FP: inhibitors of human Plk1 polo box domain binding; Plk1 PBD phosphopeptide binding, fluorescence polarization; inhibition, %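 (tested at about 20 µM)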; 97,000 tested, 0.13% active; in the data active = inhibition above about 34%, passing the limit was not always enough
Target sequence (P53350 whole entry, looked up, the tested form may be a part): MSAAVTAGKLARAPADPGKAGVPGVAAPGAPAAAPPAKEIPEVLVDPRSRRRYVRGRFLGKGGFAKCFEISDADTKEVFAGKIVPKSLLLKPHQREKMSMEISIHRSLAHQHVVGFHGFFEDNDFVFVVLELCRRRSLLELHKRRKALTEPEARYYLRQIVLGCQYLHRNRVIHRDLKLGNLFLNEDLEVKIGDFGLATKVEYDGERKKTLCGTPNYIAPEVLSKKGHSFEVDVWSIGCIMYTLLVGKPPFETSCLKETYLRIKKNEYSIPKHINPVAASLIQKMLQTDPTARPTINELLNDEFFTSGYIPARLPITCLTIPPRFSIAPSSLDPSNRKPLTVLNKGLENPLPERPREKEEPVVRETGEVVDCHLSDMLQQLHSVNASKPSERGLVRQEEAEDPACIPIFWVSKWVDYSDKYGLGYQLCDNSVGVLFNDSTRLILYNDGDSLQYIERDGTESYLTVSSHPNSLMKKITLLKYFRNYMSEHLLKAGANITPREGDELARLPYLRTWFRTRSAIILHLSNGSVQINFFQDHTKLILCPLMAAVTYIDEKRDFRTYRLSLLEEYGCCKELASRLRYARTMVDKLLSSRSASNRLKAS
PLK1 inh: blocks human PLK1 kinase activity; inhibition, % at 10 µM; P53350; recombinant PLK1 kinase, TR-FRET peptide phosphorylation; 97,000 tested, 0.53% active; AID 619;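 active = inhibition of 50% or more in the single-concentration screen; inactive = inhibition below 50%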;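 note: 0% = DMSO max control and 100% = H-89 dihydrochloride min control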
PostGolgi ctrl: growth of the yeast control strain, post-Golgi counter-screen; efflux-deficient yeast background strain, growth absorbance A615, 16 h; inhibition, % at 10 µM; 98,000 tested, 5% active; AID 738
EphB4 antag: blocks human EphB4 binding to ephrin-B2. EphB4 LBD / TNYL-RAW-Alexa532 peptide, fluorescence polarization. inhibition, % at 7 µM. 97,000 tested, 0.15% active;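 active = inhibition above the screen-wide mean inhibition plus 3 SD, cut at about 15% in these data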;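 note: 0% = DMSO wells and 100% = excess unlabeled TNYL-RAW peptide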
HIV Rev-RRE inh: inhibitors of HIV-1 Rev-RRE RNA interaction; P05866; Rev peptide-RRE RNA binding, FRET; inhibition, % at 8 µM; 97,000 tested, 0.79% active; AID 704;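 active = inhibition above the screen-wide mean plus 3 SD, cut at about 35% in these data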;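 note: 0% = median DMSO wells and 100% = median Neomycin B control wells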
Target sequence (P05866 whole entry, looked up): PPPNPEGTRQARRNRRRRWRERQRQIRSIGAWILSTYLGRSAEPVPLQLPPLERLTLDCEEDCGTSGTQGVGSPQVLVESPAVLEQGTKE
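Test system – labelled RRE RNA duplex and labelled Rev peptide · Signal – fluorescein-to-Cy5 FRET, 480 nm excitation · Evaluation – % inhibition of FRET ratio versus controls · Benchmarks – DMSO low control, neomycin B high control · Incubation – 5 min RNA-compound premix plus 15 min binding step, 25 °C · Medium – HEPES pH 7.5 salt buffer with EDTA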
Starred values were filed as active, the others as inactive; / = not tested or not shown; [ ] = dose if it differs, or a comment. An excerpt weighted towards active compounds, which were near 6.4% of everything screened. Cut-off read from the data, not from the text of the source, unless noted: active = inhibition above about 30%; inactive = the rest.

SMILES	PostGolgi yeast	Plk1 PBD FP	PLK1 inh	PostGolgi ctrl	EphB4 antag	HIV Rev-RRE inh
Brc1ccc(OCc2ccccc2)c(CNCc2ccncc2)c1	101.3*	9.2	6.7	94.9*	-6.6	5.8
O=C(CSc1ncn[nH]1)Nc1ccccc1-c1ccccc1	-7.0	20.4	-8.1	-6.3	0.8	3.5
N#Cc1cccc(NC(=O)CSc2ccc3c4c(cccc24)C(=O)c2ccccc2-3)c1	1.9	-14.3	-20.5	-0.1	8.6	115.2*[fluorescence artefact?]
CN(C)C(=O)NC(O)C(Cl)Cl (centres undefined)	-5.2	-12.7	-2.9	8.0	-2.5	12.5
COC(=O)c1ccc(C(=O)OC)c(NC(=O)COC(=O)CC2CC3CCC2C3)c1 (centres undefined)	1.4	3.0	-8.5	33.0*	0.7	11.6
Cc1ccc(C)c(N2CCN(C(=O)CCCOc3cc(=O)n(C)c4ccccc34)CC2)c1	-5.2	22.6	-7.8	17.2	-2.4	1.1
Cc1ccc(Nc2ncccc2C(=O)NCc2cccs2)c(C)c1	-2.0	-20.1	0.4	44.1*	3.9	16.6
CCc1cc(C(=O)COc2ccccc2F)c(O)cc1O	0.3	-5.9	-4.8	16.5	-7.6	3.9
O=C1CC(N2CCN(c3ccccc3)CC2)C(=O)N1c1ccc2c(c1)OCCO2 (centres undefined)	-14.5	-10.3	-9.1	-0.2	5.9	2.9
CCOC(=O)Cc1csc(NC(=O)c2sc3nc4ccc(C)cc4cc3c2N)n1	-5.4	-19.6	-8.4	-11.1	3.0	80.6*[fluorescence artefact?]
COC(=O)c1ccccc1NC(=O)CN(c1ccc(OC)cc1)S(C)(=O)=O	/	-14.0	-8.9	/	-6.1	1.8
CCc1cc2c3c(c(=O)oc2cc1OC)CCCC3	-1.6	-3.4	-7.6	49.1*	1.0	16.1
Cn1nc(-c2ccccc2)c(C(=O)Nc2ccc(Cl)cc2)c1Cl	10.2	-1.9	-0.7	38.5*	-2.4	1.9
CCc1ccc(Nc2nc(N)nc(CSc3nnnn3-c3ccccc3)n2)cc1	4.4	-19.5	-10.6	36.9*	-3.7	-5.8
Cc1cccc(-n2ncc3c(NCCCN4CCCC4=O)ncnc32)c1	-11.3	-0.9	-6.2	4.8	-5.5	-3.7
O=C(O)CCC(=O)Nc1ccccc1C(=O)NC1CCCCC1	15.2	-31.1	-7.1	11.1	-4.0	10.8
CCCCOC(=O)n1c(SCC(=O)N(CC)CC)nc2ccccc21	-6.5	-5.3	-9.4	31.3*	-4.5	4.0
Cc1ccc(CN2C(=O)CCC2C(=O)NC(C)C)cc1 (centres undefined)	0.2	15.0	5.2	9.3	-3.9	5.7
COC1CCCCC1NS(=O)(=O)c1ccc(Cl)cc1 (centres undefined)	0.2	-5.3	68.3*	6.1	-5.7	2.5
Cc1noc(C)c1CSc1nnnn1-c1ccc(Cl)cc1	17.8	26.2	-2.6	30.2*	-1.0	3.1
Cc1ccc(S(=O)(=O)N/N=C2/CC(c3ccccc3)Oc3ccccc32)cc1 (centres undefined)	10.1	7.4	-9.0	32.7*	7.2	3.0
CCCCOc1ccc(OCCCC)c2c1NC1(N2)C(=O)N(C(C)=O)c2ccccc21	-17.9	-21.4	-14.3	8.6	-3.3	8.0
CCCCOCCCNC(=O)CCCOc1ccccc1	-1.0	-22.3	-11.7	5.6	-4.8	3.0
O=C(NC(NNc1ccc([N+](=O)[O-])cc1)(C(F)(F)F)C(F)(F)F)c1ccc(Cl)cc1	20.9	-17.0	-5.9	58.5*	10.2	20.4
O=S(=O)(NC1CC2CCC1C2)c1ccc2c(c1)OCCO2 (centres undefined)	1.0	/	/	55.1*	/	/
SMILES	PostGolgi yeast	Plk1 PBD FP	PLK1 inh	PostGolgi ctrl	EphB4 antag	HIV Rev-RRE inh
CC(=O)Nc1ccc(S(=O)(=O)N2CCCCC2c2cccnc2)cc1 (centres undefined)	0.8	-18.9	-1.0	34.9*	-2.9	5.8
COc1ccc(N(C(=O)C(C)C)S(=O)(=O)c2ccc3c(c2)n(C)c(=O)n3C)cc1	2.7	-16.5	-13.0	13.0	-2.7	13.1
O=C(CCN1C(=O)c2ccccc2C1=O)NC(=S)Nc1cccc(Cl)c1	8.8	-21.7	-10.3	20.2	7.2	2.8
CC(C)CNc1nc(Oc2ccc(=O)n(-c3ccccc3)n2)nc(N2CCOCC2)n1	-2.7	-7.6	-24.1	11.9	6.3	4.1
COc1ccc(NC(=O)[C@@H]2[C@@H]3C(=O)N(C4CCCCC4)C(=O)[C@@H]3C3c4ccccc4C=CN32)cc1 (some centres undefined)	-2.7	-30.8	-0.5	9.1	-2.9	27.6
Cc1ccc(S(=O)(=O)N(CC(=O)N2CCC(C)CC2)Cc2ccccc2F)cc1	-5.2	1.4	-11.3	37.5*	3.2	8.3
O=C(Nc1ccc(Cl)cc1)N1CCC(c2nc(-c3ccc(F)cc3)no2)CC1	-2.6	6.5	-1.6	28.3	3.4	11.1
CC1CCCN(C(=O)c2ccc3c(=O)n(Cc4ccc5c(c4)OCO5)c(=S)[nH]c3c2)C1 (centres undefined)	-1.1	-7.8	-16.9	46.5*	-6.9	-2.0
COc1ccccc1N1CCN(C2CCN(C(=O)c3cc(OC)c(OC)c(OC)c3)CC2)CC1	35.9*	/	/	-4.6	/	/
COc1ccc(C)cc1NC(=O)C(=O)NNC(=O)c1ccco1	0.6	28.6	-13.5	12.0	0.7	-0.4
CC1CCN(C(=O)Cn2c(=O)n(CCc3ccccc3)c(=O)c3ccccc32)CC1	20.9	-14.2	-0.9	43.4*	-5.8	0.9
CCC1Cc2c(nc3c4c(nc(N5CCOCC5)c(C#N)c24)NC(C)=N3)O1 (centres undefined)	/	-8.2	-4.0	/	7.1	15.0
CC(=O)Nc1ccc(S(=O)(=O)N2CCC(n3cnc4cc(F)ccc43)CC2)cc1	6.0	-6.0	-1.0	-4.7	2.6	7.0
N#CC(C(=O)NCc1ccccc1)c1nc2ccccc2nc1N1CCCC1 (centres undefined)	-1.8	10.3	-2.7	-6.2	0.7	61.8*
Cc1ccc(S(=O)(=O)N2CCN(C(=O)N(c3ccccc3)c3ccccc3)CC2)cc1	-8.4	17.1	3.9	94.2*	-2.5	3.0
CC(=O)N1c2c(cc(Br)cc2S(=O)(=O)NCc2cccnc2)CC1C (centres undefined)	-10.3	/	/	-4.5	/	/
Cc1ccc(CN2CCN(/N=C/c3cc(Br)ccc3O)CC2)cc1	74.1*	-5.5	-14.0	21.9	0.6	6.4
c1cncc(-c2nnc3sc(C4CCCCC4)nn23)c1	11.5	-9.6	0.0	-0.3	-1.3	3.6
COc1ccccc1N1CCN(C(=O)CN(Cc2ccccc2)S(C)(=O)=O)CC1	34.9*	-18.8	-3.9	10.6	1.0	2.0
O=C(Cn1[nH]c(=O)c2ccccc2c1=O)N1CC=C(c2ccccc2)CC1	-1.3	34.5	-48.4	13.6	2.6	3.9
CCOC(=O)c1c(-c2ccccc2)csc1NC(=O)CSc1nnnn1C	2.7	-3.0	-6.3	37.9*	11.8	9.9
O=C1CC(c2cc(Br)ccc2F)c2cc3c(cc2N1)CCC3 (centres undefined)	1.9	-16.9	-8.2	34.6*	7.6	5.5
Cc1cccc(C)c1NC(=O)CSCC(=O)c1ccc(O)c(O)c1	4.3	-26.5	0.1	-2.1	3.0	2.3
CCOC(=O)N1CCC(N(CCOC)C(=O)Nc2ccc(CC)cc2)CC1	-2.5	/	/	6.4	/	/
CCOc1ccc(NC(=O)c2cc3c(=O)n(C)c4ccccc4c3n2C)cc1	1.0	-4.3	-11.5	6.8	-1.7	-0.5
CC1(C)CC(=O)c2cc(C(=O)Nn3cnnc3)c(=O)n(-c3ccccc3)c2C1	18.7	-33.3	-4.7	1.4	-8.8	4.0

High-throughput results (PubChem BioAssay)
